Assay results: ChEMBL document CHEMBL1146195, “Use of novel boronic acid transition state inhibitors to probe substrate affinity in SHV-type extended-spectrum beta-lactamases” (Antimicrob Agents Chemother, 2007)
Residue numbers refer to the chain shown, from its start.

Key:
[1] = Binding affinity at Beta-lactamase SHV2 G238S expressed in Escherichia coli DH10B cells
How it was run: (§1)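 Enzyme cloned in pBCSK(−), expressed in E. coli DH10B, purified, then further purified by size-exclusion HPLC; purity checked by SDS-PAGE. Ki found by competing increasing inhibitor concentrations against nitrocefin at 4–6 × Km in continuous spectrophotometric assays at room temperature. Percent inhibition was fitted to an equation using the nitrocefin Km.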

[2] = Binding affinity at Beta-lactamase D104K expressed in Escherichia coli DH10B cells; how it was run: as §1
Beta-lactamase SHV-1 = biological target: T1, Beta-lactamase SHV-1 (Escherichia coli, UniProt P0AD63); test: Binding affinity at Beta-lactamase SHV1 expressed in Escherichia coli DH10B cells
T1 sequence (P0AD63 whole entry): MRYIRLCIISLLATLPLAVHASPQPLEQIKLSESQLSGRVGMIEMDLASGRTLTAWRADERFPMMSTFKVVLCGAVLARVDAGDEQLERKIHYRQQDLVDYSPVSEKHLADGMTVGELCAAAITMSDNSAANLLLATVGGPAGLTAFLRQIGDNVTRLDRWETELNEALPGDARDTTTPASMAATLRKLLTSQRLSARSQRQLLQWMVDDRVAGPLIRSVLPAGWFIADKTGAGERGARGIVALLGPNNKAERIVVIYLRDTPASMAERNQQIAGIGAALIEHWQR
How it was run: as §1, with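 “SHV-1” for “Enzyme”, “DH10B and purified;” for “DH10B, purified, then further purified by size-exclusion HPLC;”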

[3] = Binding affinity at Beta-lactamase D104K G238S expressed in Escherichia coli DH10B cells; how it was run: as §1
[4] = biological target: T2, SHV-5 extended spectrum beta-lactamase (Escherichia coli, UniProt Q6REX6); test: Binding affinity at Beta-lactamase SHV5 expressed in Escherichia coli DH10B cells
T2 sequence (Q6REX6 whole entry): T1 sequence (P0AD63 whole entry) with L31Q, T231N, G234S, E235K, S265N
How it was run: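 Purified SHV-5 enzyme, expressed in E. coli DH10B from pBCSK(−); purity checked by SDS-PAGE. Ki from continuous spectrophotometric competition assays at room temperature: increasing inhibitor concentrations against nitrocefin at 4 to 6 times its Km. Percent inhibition fitted using the nitrocefin Km. Inhibition mode from full progress curves at varied nitrocefin, without inhibitor and at two inhibitor concentrations.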

SMILES	Ki [1]	Ki [2]	Ki (Beta-lactamase SHV-1)	Ki [3]	Ki [4]
CC(C)(O/N=C(\C(=O)NCB(O)O)c1csc(N)n1)C(=O)O [CEFTAZIDIME BATSI]	6.8 µM	0.7 µM	2.2 µM	4.5 µM	4.5 µM
CC(=O)NCB(O)O [ACETAMIDOMETHYLBORONIC ACID]	330 µM	190 µM	300 µM	300 µM	360 µM
CO/N=C(\C(=O)NCB(O)O)c1csc(N)n1 [CEFOTAXIME BATSI]	3.4 µM	5 µM	8.9 µM	1.1 µM	5 µM
